Active and inactive are the calls of the source. The rule behind the calls is not given here.
Experiments:
[1] = molecular target: Serine/threonine-protein phosphatase 6 regulatory subunit 1 (Homo sapiens) (UniProt Q9UPN7); test: Binding affinity to PP6R1 protein in human INA-6 cells after 3 hrs by nanoLC-MS/MS method; format: cell-based
Procedure, shortened: (§1)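 The biotinylated inhibitor was loaded on streptavidin beads, with empty beads as the control. Eluates were trypsin-digested and run by nanoLC-MS/MS. Inhibitor/control ratios came from label-free quantification, taken as medians of five biological replicates. Enrichment was called at Benjamini-Hochberg-adjusted limma p < 0.02.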

[2] = molecular target: Peflin (Homo sapiens) (UniProt Q9UBV8); test: Binding affinity to PEF1 protein in human INA-6 cells after 3 hrs by nanoLC-MS/MS method; format: cell-based; procedure, shortened: as §1
[3] = molecular target: CCR4-NOT transcription complex subunit 9 (Homo sapiens) (UniProt Q92600); test: Binding affinity to RCD1 protein in human INA-6 cells after 3 hrs by nanoLC-MS/MS method; format: cell-based; procedure, shortened: as §1
[4] = system: INA-6; test: Inhibition of heat shock response in human INA-6 cells assessed as reduction in HSF-1 mediated upregulation of the heat shock protein HSP27 at 50 uM preincubated for 4 hrs followed by HSP90 inhibitor and HSR inducer NVP-AUY922 addition measured after 4 hrs by ELISA; format: functional, cell-based
[5] = molecular target: Mitogen-activated protein kinase kinase kinase 5 (Homo sapiens) (UniProt Q99683); test: Binding affinity to MAP3K5 in human INA-6 cells after 3 hrs by nanoLC-MS/MS method; format: cell-based; procedure, shortened: as §1
[6] = molecular target: CCR4-NOT transcription complex subunit 7 (Homo sapiens) (UniProt Q9UIV1); test: Binding affinity to CCR4-NOT transcription complex subunit 7 in human INA-6 cells after 3 hrs by nanoLC-MS/MS method; format: cell-based; procedure, shortened: as §1
[7] = molecular target: Serine/threonine-protein phosphatase 6 regulatory ankyrin repeat subunit B (Homo sapiens) (UniProt Q8N8A2); test: Binding affinity to serine/threonine-protein phosphatase 6 regulatory ankyrin repeat subunit B in human INA-6 cells after 3 hrs by nanoLC-MS/MS method; format: cell-based; procedure, shortened: as §1
[8] = molecular target: CCR4-NOT transcription complex subunit 2 (Homo sapiens) (UniProt Q9NZN8); test: Binding affinity to CCR4-NOT transcription complex subunit 2 in human INA-6 cells after 3 hrs by nanoLC-MS/MS method; format: cell-based; procedure, shortened: as §1
[9] = molecular target: Exportin-T (Homo sapiens) (UniProt O43592); test: Binding affinity to XPOT protein in human INA-6 cells after 3 hrs by nanoLC-MS/MS method; format: cell-based; procedure, shortened: as §1
[10] = molecular target: MICOS complex subunit MIC19 (Homo sapiens) (UniProt Q9NX63); test: Binding affinity to MICOS complex subunit MIC19 in human INA-6 cells after 3 hrs by nanoLC-MS/MS method; format: cell-based; procedure, shortened: as §1
[11] = molecular target: Programmed cell death protein 6 (Homo sapiens) (UniProt O75340); test: Binding affinity to PDCD6 protein in human INA-6 cells after 3 hrs by nanoLC-MS/MS method; format: cell-based; procedure, shortened: as §1
[12] = molecular target: CCR4-NOT transcription complex subunit 1 (Homo sapiens) (UniProt A5YKK6); test: Binding affinity to CCR4-NOT transcription complex subunit 1 in human INA-6 cells after 3 hrs by nanoLC-MS/MS method; format: cell-based; procedure, shortened: as §1
Chain of CCR4-NOT transcription complex subunit 1 (Homo sapiens) (A5YKK6 whole entry, one chain of several): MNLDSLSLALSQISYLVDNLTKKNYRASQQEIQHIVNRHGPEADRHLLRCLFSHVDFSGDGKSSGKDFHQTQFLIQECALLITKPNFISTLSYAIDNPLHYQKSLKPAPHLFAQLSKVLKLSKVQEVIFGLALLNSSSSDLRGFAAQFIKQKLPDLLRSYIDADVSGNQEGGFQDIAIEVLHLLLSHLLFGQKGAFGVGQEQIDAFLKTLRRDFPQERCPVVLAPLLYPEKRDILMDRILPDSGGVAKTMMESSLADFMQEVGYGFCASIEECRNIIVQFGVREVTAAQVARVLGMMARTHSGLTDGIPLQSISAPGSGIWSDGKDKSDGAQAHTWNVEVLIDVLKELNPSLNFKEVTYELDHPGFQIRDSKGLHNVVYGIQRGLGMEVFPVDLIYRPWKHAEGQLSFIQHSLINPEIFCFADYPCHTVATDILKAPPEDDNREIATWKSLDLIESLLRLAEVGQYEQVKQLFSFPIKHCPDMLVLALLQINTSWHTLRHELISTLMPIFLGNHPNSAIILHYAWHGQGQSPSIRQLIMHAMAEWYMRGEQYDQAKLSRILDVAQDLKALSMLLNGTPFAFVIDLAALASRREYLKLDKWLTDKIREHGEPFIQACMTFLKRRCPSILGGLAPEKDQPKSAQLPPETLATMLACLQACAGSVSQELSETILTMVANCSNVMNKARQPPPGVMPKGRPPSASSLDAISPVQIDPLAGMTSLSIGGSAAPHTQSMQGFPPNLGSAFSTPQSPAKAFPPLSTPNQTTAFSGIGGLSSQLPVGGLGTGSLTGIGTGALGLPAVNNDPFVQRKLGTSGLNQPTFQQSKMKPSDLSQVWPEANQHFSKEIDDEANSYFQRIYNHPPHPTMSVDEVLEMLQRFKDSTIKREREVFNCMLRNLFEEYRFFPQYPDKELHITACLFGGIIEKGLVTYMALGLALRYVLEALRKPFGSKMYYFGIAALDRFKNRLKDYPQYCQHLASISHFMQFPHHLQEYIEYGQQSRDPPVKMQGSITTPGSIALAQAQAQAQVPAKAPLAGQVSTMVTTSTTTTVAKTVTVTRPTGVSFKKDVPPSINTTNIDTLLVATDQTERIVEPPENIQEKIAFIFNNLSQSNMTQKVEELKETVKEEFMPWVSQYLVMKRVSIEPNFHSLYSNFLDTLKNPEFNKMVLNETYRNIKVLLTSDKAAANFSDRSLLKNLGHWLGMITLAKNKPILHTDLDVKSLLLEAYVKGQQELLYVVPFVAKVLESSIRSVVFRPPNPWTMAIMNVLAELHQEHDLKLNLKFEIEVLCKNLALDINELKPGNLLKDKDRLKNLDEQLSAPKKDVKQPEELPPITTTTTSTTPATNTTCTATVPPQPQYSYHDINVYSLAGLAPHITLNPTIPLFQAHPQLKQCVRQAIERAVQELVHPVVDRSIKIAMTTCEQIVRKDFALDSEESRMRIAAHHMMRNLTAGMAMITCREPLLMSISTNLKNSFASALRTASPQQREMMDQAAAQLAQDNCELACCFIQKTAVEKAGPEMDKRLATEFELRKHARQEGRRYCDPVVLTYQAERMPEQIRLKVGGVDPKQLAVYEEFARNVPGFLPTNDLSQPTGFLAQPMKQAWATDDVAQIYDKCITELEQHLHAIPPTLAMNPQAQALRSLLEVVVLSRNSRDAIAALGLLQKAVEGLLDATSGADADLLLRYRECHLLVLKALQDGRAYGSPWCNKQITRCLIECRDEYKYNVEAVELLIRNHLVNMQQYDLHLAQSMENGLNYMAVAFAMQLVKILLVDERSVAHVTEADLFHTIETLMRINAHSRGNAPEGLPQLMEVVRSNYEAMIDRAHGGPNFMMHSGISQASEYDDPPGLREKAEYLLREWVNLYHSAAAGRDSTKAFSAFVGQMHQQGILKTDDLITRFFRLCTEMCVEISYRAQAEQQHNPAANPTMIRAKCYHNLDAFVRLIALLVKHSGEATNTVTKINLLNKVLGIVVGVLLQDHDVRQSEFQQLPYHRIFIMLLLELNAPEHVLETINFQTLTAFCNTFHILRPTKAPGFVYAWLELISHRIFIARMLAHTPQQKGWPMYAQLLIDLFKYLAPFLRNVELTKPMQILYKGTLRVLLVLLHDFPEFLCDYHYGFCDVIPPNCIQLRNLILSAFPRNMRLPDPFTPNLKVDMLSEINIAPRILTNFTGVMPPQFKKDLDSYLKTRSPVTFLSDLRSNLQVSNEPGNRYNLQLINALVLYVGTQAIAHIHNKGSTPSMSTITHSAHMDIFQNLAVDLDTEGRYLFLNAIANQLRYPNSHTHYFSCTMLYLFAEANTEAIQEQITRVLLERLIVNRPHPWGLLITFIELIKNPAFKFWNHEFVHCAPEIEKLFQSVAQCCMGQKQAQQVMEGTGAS

[13] = molecular target: CCR4-NOT transcription complex subunit 3 (Homo sapiens) (UniProt O75175); test: Binding affinity to CCR4-NOT transcription complex subunit 3 in human INA-6 cells after 3 hrs by nanoLC-MS/MS method; format: cell-based; procedure, shortened: as §1
[14] = molecular target: Mitogen-activated protein kinase kinase kinase 6 (Homo sapiens) (UniProt O95382); test: Binding affinity to MAP3K6 in human INA-6 cells after 3 hrs by nanoLC-MS/MS method; format: cell-based; procedure, shortened: as §1
[15] = molecular target: Conserved oligomeric Golgi complex subunit 3 (Homo sapiens) (UniProt Q96JB2); test: Binding affinity to COG3 in human INA-6 cells after 3 hrs by nanoLC-MS/MS method; format: cell-based; procedure, shortened: as §1
[16] = molecular target: Gem-associated protein 7 (Homo sapiens) (UniProt Q9H840); test: Binding affinity to GEMIN7 in human INA-6 cells after 3 hrs by nanoLC-MS/MS method; format: cell-based; procedure, shortened: as §1
Chain of Gem-associated protein 7 (Homo sapiens) (Q9H840 whole entry): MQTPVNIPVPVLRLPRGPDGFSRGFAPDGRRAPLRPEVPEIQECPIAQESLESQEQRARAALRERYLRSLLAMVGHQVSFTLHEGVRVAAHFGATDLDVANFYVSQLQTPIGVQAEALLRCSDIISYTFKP

[17] = molecular target: Conserved oligomeric Golgi complex subunit 4 (Homo sapiens) (UniProt Q9H9E3); test: Binding affinity to COG4 in human INA-6 cells after 3 hrs by nanoLC-MS/MS method; format: cell-based; procedure, shortened: as §1
Chain of Conserved oligomeric Golgi complex subunit 4 (Homo sapiens) (Q9H9E3 whole entry, one chain of several): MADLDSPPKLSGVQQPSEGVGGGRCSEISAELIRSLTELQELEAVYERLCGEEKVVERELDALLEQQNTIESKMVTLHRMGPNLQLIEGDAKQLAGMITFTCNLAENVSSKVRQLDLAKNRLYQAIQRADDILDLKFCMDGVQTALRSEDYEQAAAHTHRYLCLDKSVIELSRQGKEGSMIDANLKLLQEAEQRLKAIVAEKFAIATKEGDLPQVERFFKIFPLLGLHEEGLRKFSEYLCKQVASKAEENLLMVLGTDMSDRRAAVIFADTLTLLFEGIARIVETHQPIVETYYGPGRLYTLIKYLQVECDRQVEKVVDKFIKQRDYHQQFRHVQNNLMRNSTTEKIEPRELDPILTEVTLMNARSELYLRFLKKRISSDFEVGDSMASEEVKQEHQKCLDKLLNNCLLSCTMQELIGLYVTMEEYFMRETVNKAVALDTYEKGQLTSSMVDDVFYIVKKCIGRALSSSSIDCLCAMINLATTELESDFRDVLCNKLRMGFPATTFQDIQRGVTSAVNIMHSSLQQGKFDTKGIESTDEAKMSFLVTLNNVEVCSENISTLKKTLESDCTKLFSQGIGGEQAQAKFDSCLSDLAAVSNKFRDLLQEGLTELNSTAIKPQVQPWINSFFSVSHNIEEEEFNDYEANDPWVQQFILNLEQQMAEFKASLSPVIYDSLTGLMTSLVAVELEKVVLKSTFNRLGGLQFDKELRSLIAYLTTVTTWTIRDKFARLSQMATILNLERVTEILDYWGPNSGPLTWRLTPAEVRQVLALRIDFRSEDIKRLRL

[18] = molecular target: Serine/threonine-protein kinase ATR (Homo sapiens) (UniProt Q13535); test: Binding affinity to ATR protein in human INA-6 cells after 3 hrs by nanoLC-MS/MS method; format: cell-based; procedure, shortened: as §1
[19] = system: INA-6; test: Inhibition of heat shock response in human INA-6 cells assessed as reduction in HSF-1 mediated upregulation of the heat shock protein HSP72 at 50 uM preincubated for 4 hrs followed by HSP90 inhibitor and HSR inducer NVP-AUY922 addition measured after 4 hrs by ELISA; format: functional, cell-based
Procedure, shortened: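 HSP72 quantified by ELISA in the same protein lysates used for Western blots. INA-6 cells received compound for 4 h, then NVP-AUY922 co-treatment for 4 h more to stimulate HSF1. DMSO-only and NVP-AUY922-only cells served as negative and positive controls.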

[20] = molecular target: Protein CIP2A (Homo sapiens) (UniProt Q8TCG1); test: Binding affinity to CIP2A protein in human INA-6 cells after 3 hrs by nanoLC-MS/MS method; format: cell-based; procedure, shortened: as §1
[21] = molecular target: CCR4-NOT transcription complex subunit 1 (Homo sapiens) (UniProt A5YKK6); test: Binding affinity to CNOT1 protein in human INA-6 cells after 3 hrs by nanoLC-MS/MS method; format: cell-based; procedure, shortened: as §1
[22] = molecular target: Conserved oligomeric Golgi complex subunit 1 (Homo sapiens) (UniProt Q8WTW3); test: Binding affinity to COG1 in human INA-6 cells after 3 hrs by nanoLC-MS/MS method; format: cell-based; procedure, shortened: as §1
[23] = molecular target: Stalled ribosome sensor GCN1 (Homo sapiens) (UniProt Q92616); test: Binding affinity to GCN1 protein in human INA-6 cells after 3 hrs by nanoLC-MS/MS method; format: cell-based; procedure, shortened: as §1
[24] = molecular target: Conserved oligomeric Golgi complex subunit 6 (Homo sapiens) (UniProt Q9Y2V7); test: Binding affinity to COG6 in human INA-6 cells after 3 hrs by nanoLC-MS/MS method; format: cell-based; procedure, shortened: as §1
Chain of Conserved oligomeric Golgi complex subunit 6 (Homo sapiens) (Q9Y2V7 whole entry, one chain of several): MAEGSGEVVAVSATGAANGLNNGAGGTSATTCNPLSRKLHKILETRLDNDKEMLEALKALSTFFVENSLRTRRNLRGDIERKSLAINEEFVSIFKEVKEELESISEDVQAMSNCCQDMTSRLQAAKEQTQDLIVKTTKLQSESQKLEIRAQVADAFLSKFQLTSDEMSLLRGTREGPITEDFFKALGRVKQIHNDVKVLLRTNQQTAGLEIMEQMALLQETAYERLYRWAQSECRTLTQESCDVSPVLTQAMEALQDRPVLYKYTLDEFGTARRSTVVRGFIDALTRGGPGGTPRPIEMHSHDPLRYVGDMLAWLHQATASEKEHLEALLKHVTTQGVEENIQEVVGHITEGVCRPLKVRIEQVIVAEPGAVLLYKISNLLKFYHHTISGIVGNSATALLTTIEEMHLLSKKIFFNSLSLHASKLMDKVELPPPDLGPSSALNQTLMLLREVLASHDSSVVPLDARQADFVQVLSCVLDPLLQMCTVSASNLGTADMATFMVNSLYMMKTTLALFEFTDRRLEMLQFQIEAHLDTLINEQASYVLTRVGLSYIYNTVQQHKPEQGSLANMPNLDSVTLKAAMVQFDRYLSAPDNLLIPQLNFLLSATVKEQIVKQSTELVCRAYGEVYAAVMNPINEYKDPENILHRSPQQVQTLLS

[25] = molecular target: CCR4-NOT transcription complex subunit 11 (Homo sapiens) (UniProt Q9UKZ1); test: Binding affinity to CCR4-NOT transcription complex subunit 11 in human INA-6 cells after 3 hrs by nanoLC-MS/MS method; format: cell-based; procedure, shortened: as §1
[26] = molecular target: Survival of motor neuron-related-splicing factor 30 (Homo sapiens) (UniProt O75940); test: Binding affinity to survival of motor neuron-related-splicing factor 30 in human INA-6 cells after 3 hrs by nanoLC-MS/MS method; format: cell-based; procedure, shortened: as §1
Chain of Survival of motor neuron-related-splicing factor 30 (Homo sapiens) (O75940 whole entry): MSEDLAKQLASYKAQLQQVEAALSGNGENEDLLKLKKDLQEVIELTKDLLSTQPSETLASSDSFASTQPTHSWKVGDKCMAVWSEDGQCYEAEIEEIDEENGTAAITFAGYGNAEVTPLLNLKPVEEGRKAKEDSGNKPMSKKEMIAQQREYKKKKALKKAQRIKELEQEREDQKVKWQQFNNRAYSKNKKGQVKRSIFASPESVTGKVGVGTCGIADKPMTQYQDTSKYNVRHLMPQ

[27] = molecular target: Brefeldin A-inhibited guanine nucleotide-exchange protein 2 (Homo sapiens) (UniProt Q9Y6D5); test: Binding affinity to BIG2 protein in human INA-6 cells after 3 hrs by nanoLC-MS/MS method; format: cell-based; procedure, shortened: as §1
[28] = molecular target: MICOS complex subunit MIC25 (Homo sapiens) (UniProt Q9BRQ6); test: Binding affinity to MICOS complex subunit MIC25 in human INA-6 cells after 3 hrs by nanoLC-MS/MS method; format: cell-based; procedure, shortened: as §1
[29] = molecular target: CCR4-NOT transcription complex subunit 6-like (Homo sapiens) (UniProt Q96LI5); test: Binding affinity to CCR4-NOT transcription complex subunit 6-like in human INA-6 cells after 3 hrs by nanoLC-MS/MS method; format: cell-based; procedure, shortened: as §1
[30] = molecular target: CCR4-NOT transcription complex subunit 4 (Homo sapiens) (UniProt O95628); test: Binding affinity to CCR4-NOT transcription complex subunit 4 in human INA-6 cells after 3 hrs by nanoLC-MS/MS method; format: cell-based; procedure, shortened: as §1

Chain of Serine/threonine-protein phosphatase 6 regulatory subunit 1 (Homo sapiens) (Q9UPN7 whole entry): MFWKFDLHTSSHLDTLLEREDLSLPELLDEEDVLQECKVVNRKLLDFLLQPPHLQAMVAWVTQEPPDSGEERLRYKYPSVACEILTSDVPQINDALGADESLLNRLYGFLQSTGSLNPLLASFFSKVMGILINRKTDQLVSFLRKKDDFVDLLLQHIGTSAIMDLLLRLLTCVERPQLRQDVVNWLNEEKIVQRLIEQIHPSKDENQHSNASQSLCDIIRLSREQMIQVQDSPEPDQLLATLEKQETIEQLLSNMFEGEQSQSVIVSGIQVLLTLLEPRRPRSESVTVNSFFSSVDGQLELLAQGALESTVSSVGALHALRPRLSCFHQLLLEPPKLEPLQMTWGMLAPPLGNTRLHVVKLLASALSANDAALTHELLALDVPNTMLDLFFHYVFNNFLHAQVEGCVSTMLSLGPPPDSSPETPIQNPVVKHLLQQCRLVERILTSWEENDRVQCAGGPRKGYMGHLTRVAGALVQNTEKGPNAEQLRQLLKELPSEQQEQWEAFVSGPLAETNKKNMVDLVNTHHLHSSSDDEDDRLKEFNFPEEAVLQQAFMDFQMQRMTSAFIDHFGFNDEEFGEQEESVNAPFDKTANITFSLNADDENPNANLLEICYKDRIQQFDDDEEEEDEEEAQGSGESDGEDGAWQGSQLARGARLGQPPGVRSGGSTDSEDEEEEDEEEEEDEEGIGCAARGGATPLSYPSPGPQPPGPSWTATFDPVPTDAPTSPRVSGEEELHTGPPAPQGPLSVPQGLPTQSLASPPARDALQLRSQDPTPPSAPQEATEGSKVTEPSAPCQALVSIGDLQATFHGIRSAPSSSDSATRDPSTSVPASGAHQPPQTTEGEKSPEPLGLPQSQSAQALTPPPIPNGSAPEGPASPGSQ

Compound | Activity [1] | Activity [2] | Activity [3] | heat shock response inhibition (active/not active) [4] | Activity [5] | Activity [6] | Activity [7] | Activity [8] | Activity [9] | Activity [10] | Activity [11] | Activity [12] | Activity [13] | Activity [14] | Activity [15] | Activity [16] | Activity [17] | Activity [18] | HSP72 upregulation inhibition (active/not active) [19] | Activity [20] | also measured
O=C(CCCC[C@@H]1SC[C@@H]2NC(=O)N[C@@H]21)NCCOCCOCCNCCOc1ccc(C(C(=O)NCc2ccccc2)N(C(=O)CCc2ccc(O)cc2)C2CC2)cc1 (mixture of isomers) | Active | Active | Active | inactive | Active | Active | Active | Active | Active | Active | Active | Active | Active | Active | Active | Active | Active | Active | inactive | Active | Activity [21]: Active; Activity [22]: Active; Activity [23]: Active; Activity [24]: Active; Activity [25]: Active; Activity [26]: Active; Activity [27]: Active; Activity [28]: Active; Activity [29]: Active; Activity [30]: Active
O=C(CCCC[C@@H]1SC[C@@H]2NC(=O)N[C@@H]21)NCCOCCOCCNCCOc1ccc(C(C(=O)NCc2ccccc2)N(C(=O)CCc2ccccc2)C2CC2)cc1 (mixture of isomers) | Active | Active | Active | inactive | Active | Active | Active | Active | Active | Active | Active | Active | Active | Active | Active | Active | Active | Active | inactive | Active | Activity [21]: Active; Activity [22]: Active; Activity [23]: Active; Activity [24]: Active; Activity [25]: Active; Activity [26]: Active; Activity [27]: Active; Activity [28]: Active; Activity [29]: Active; Activity [30]: Active
